Most compounds without a hit are left out; they make up all but 2.6% or so of the library.
ARFGAP1 inh: inhibitors of rat ARFGAP1 GAP activity, primary screen, biochemical, fluorescence polarization, GDP tracer; 0.26% of 360,000 active; inhibition, % at 16.5 µM; ADP-ribosylation factor GTPase-activating protein 1 (Rattus norvegicus), Q62848; Arfgap1-stimulated ARF1 GTP hydrolysis, GDP FP detection; AID 651572, 2012;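 active means inhibition above a per-plate limit, mean inhibition of low control wells plus 3 SD, cut at about 25% in these data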;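 further: 0% = DMSO wells with enzyme and 100% = wells lacking Arfgap1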
Target sequence (Q62848 1-136 limits assumed): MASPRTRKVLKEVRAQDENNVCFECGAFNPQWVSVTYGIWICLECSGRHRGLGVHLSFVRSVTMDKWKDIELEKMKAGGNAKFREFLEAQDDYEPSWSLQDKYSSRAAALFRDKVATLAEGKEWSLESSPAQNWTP
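Material: truncated rat Arfgap1 GAP domain; Incubation: compound-enzyme preincubation 20 min, reaction 120 min, detection 60 min, 25 °C; Read-out: percent inhibition of Arfgap1-stimulated GTP hydrolysis; Technique: FP, GDP Alexa 633 tracer displaced from anti-GDP antibody, 620/688 nm; Controls: No-Arfgap1 wells (100%) versus DMSO full-reaction wells (0%); Replication: single well per compound.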
Calb FLC: C. albicans growth inhibition with fluconazole, primary screen, CaCi-2 strain, Alamar Blue fluorescence; C. albicans CaCi-2 + fluconazole, 48 h; growth inhibition, % (test concentration not listed); 0.57% of 300,000 active;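 active means growth inhibition above about 58% in most replicates, limit read from the data, passing the limit was not always enough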;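 further: all wells also contain fluconazole at 8 µg/ml as a sub-toxic cotreatment; 0% = median of DMSO wells and 100% = median of geldanamycin control wells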
PHOSPHO1 block: PubChem AID 1565; Phosphoethanolamine/phosphocholine phosphatase (Homo sapiens), Q8TCT1; recombinant PHOSPHO1, absorbance phosphatase assay; inhibition, % at 13.3 µM; 1.1% of 290,000 active; in the data active means inhibition above about 60%
VIM-2 inhibitor: VIM-2 metallo-beta-lactamase inhibitors, primary screen, biochemical, epi-absorbance readout, Pseudomonas aeruginosa enzyme; purified VIM-2, nitrocefin hydrolysis, epi-absorbance fluorescence; inhibition, % at 5.6 µM; 0.89% of 290,000 active; AID 1527, 2009;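 active means inhibition above the mean of all tested compounds plus 3 SD, cutoff set per screening run, cut at about 7.5% in these data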;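 further: red hydrolysis product quenches plate fluorescence so inhibitors raise well fluorescence; 0% = enzyme with DMSO and 100% = DMSO without enzyme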
IMP-1 inh-1: IMP-1 metallo-beta-lactamase inhibitors, primary screen, biochemical, epi-absorbance readout, Pseudomonas aeruginosa enzyme. purified IMP-1, nitrocefin hydrolysis, epi-absorbance fluorescence. 0.45% of 290,000 active. inhibition, % at 5.6 µM. metallo-beta-lactamase IMP-1 (Pseudomonas aeruginosa);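 active means inhibition above the mean plus 3 SD of all compounds in the same screening run, cut at about 4.5% in these data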;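 further: 0% = IMP-1 with DMSO and 100% = DMSO wells lacking enzyme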
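Test system: recombinant IMP-1 enzyme, purified / Medium: HEPES buffer pH 7.1 with ZnSO4 and Brij 35 / Doses: single dose, 5.6 µM / Times: 25 °C, 15 min preincubation, 25 min reaction / Detection: Epi-absorbance via hydrolysed-nitrocefin quenching of white-plate fluorescence, 480/530 nm, EDTA stop / Evaluation: percent inhibition from optical density relative to buffer-blank wells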
ASAP1 GAP inh: inhibitors of human ASAP1 ArfGAP activity, primary screen, biochemical, fluorescence polarization. AID 624377, 2012. ASAP1-stimulated ARF1 GTP hydrolysis, GDP FP detection. inhibition, % at 16.5 µM. 0.19% of 360,000 active; in the data active means inhibition above about 25%;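 further: 0% = vehicle with enzyme and substrate and 100% = no enzyme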
Target sequence (Q9ULH1 325-724 limits assumed): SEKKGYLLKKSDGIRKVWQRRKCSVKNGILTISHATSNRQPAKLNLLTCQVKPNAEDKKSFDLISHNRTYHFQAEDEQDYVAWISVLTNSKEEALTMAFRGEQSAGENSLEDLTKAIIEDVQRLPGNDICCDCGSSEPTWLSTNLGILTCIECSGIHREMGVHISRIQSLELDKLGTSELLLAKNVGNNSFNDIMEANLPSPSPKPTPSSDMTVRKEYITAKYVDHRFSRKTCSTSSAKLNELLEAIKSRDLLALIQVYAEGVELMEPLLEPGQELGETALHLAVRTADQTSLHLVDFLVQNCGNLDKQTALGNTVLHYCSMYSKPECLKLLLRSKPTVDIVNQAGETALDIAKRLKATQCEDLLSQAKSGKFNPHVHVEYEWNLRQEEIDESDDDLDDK
IMP-1 inh-2: IMP-1 metallo-beta-lactamase inhibitors, confirmation, selectivity assay for selective VIM-2 inhibitor project, biochemical, epi-absorbance readout, triplicate. shares compounds with VIM-2 inhibitor. purified IMP-1, nitrocefin hydrolysis, epi-absorbance fluorescence. inhibition, % at 5.6 µM. 1,300 tested, under 10 active; call rule not given here;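 further: 0% = enzyme with vehicle and 100% = vehicle without enzyme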
VIM-2 FRET ctr: VIM-2 inhibitors in FRET format, confirmation, artefact control for selective VIM-2 inhibitor project, biochemical, epi-absorbance artifact exclusion | shares compounds with VIM-2 inhibitor | purified VIM-2, CCF2 FRET substrate hydrolysis | inhibition, % at 5.6 µM | 23% of 1,300 active;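 active means inhibition above the mean of all tested compounds plus 3 SD, cut at about 19% in these data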;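 further: 0% = VIM-2 plus DMSO and 100% = no enzyme wells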
TEM-1 counter: TEM-1 serine beta-lactamase inhibitors, counter-screen for VIM-2 inhibitor project, biochemical, epi-absorbance, HTS | inhibition, % at 5.6 µM | AID 1866, 2009 | 3% of 1,300 active | shares compounds with VIM-2 inhibitor | Purified TEM-1, nitrocefin hydrolysis, epi-absorbance fluorescence;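 active means inhibition above that campaign's mean inhibition plus 3 SD, cut at about 0.46% in these data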;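 further: 0% = TEM-1 with DMSO and 100% = TEM-1 with 100 µM potassium clavulanate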
VIM-2 confirm 2: VIM-2 metallo-beta-lactamase inhibitors, confirmation, biochemical, epi-absorbance, hits shared with IMP-1 screen. shares compounds with VIM-2 inhibitor. purified VIM-2, nitrocefin hydrolysis. inhibition, % at 5.6 µM. 96% of 1,300 active. AID 2187, 2009;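 active means inhibition of the VIM-2 beta-lactamase enzyme above about 11% from the earlier first-round screen, limit read from the data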;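 further: 0% = VIM-2 with DMSO and 100% = buffer wells without enzyme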
Starred values were filed as active, the others as inactive; ? = inconclusive; · = no result shown.

SMILES | ARFGAP1 inh | Calb FLC | PHOSPHO1 block | VIM-2 inhibitor | IMP-1 inh-1 | ASAP1 GAP inh | IMP-1 inh-2 | VIM-2 FRET ctr | TEM-1 counter | VIM-2 confirm 2
CCc1cc(=O)oc2c3c(cc(OCC(=O)NCCCn4ccnc4)c12)OC(C)(C)CC3 | -15 | -7 | 29 | 46* | -4 | -2 | -3 | -10 | -2 | 55*
Cc1ccc(NC(=O)OCCN2CCN(S(=O)(=O)c3ccc(C)cc3)CCC2=O)cc1 | 3 | -9 | 1 | -3 | -4 | -5 | · | · | · | ·
COc1cc(NC(=O)C2=C(C)OCCS2)c(Cl)cc1C(=O)NCCN(C)C | -10 | -13 | 1 | 14* | -2 | 15 | -2 | 4 | -9 | 27*
CCCCN(C(=O)CSc1ncnc2sccc12)c1c(N)n(Cc2ccccc2)c(=O)[nH]c1=O | -2 | · | · | · | · | -5 | · | · | · | ·
Cc1cccc(C)c1NC(=O)C(CCc1ccccc1)N1CCN(CCN(C)C)CC1 (configuration not stated) | -6 | · | · | · | · | -5 | · | · | · | ·
Cc1cc(=O)n2c3ccccc3n(CC(O)CN3CCN(CCO)CC3)c2c1C#N (configuration not stated) | 2 | -6 | 23 | 22* | -3 | 14 | -5 | 0 | -10 | 38*
Cc1occc1-c1n[nH]c(=S)n1CC(C)C | 14 | 1 | -6 | 5 | -5 | -3 | · | · | · | ·
N#Cc1nc(-c2ccccc2)oc1NCCCn1ccnc1 | 12 | -4 | 6 | 26* | -5 | 0 | -3 | -11 | -6 | 45*
CN1CCN(c2cc(N3CCN(C(=O)c4ccco4)CC3)c3c4c(onc24)-c2ccccc2C3=O)CC1 | · | -7 | 15 | 17* | 0 | · | -2 | -12 | -10 | 24*
O=C(Nc1nnc(-c2ccc3c(c2)CCCC3)o1)c1c(F)cccc1F | -2 | ? | 16 | 0 | -3 | -11 | · | · | · | ·
COCCn1c(C)cc(C(=O)CSc2nc3ccccc3c(=O)n2Cc2ccco2)c1C | 12 | -3 | -4 | 0 | -4 | 3 | · | · | · | ·
O=C(C1CCN(c2ncnc3c2sc2cccc(F)c23)CC1)N1CCCC1 | 6 | 1 | 8 | 13* | -4 | -1 | -2 | 3 | -7 | 27*
COc1ccc(Cn2c(C)cc(O)cc2=O)cc1 | -3 | · | · | · | · | -1 | · | · | · | ·
C=C(C)[C@@H]1C2=CC(C(=O)OC)=C(C[C@H](C(=C)C)[C@H]3O[C@H]3C3=C[C@H]1OC3=O)O2 | 2 | · | · | · | · | 2 | · | · | · | ·
Cc1nc(NCCCn2ccnc2)c2oc3ccccc3c2n1 | 8 | 3 | -6 | 76* | 1 | -1 | -2 | -8 | -6 | 83*
Nc1nc(NCCCN2CCOCC2)nc(Nc2cccc(Cl)c2)c1[N+](=O)[O-] | 5 | 1 | -4 | 29* | 0 | 1 | -3 | 0 | -7 | 49*
COC(=O)[C@]12C[C@H](CC(=O)NCCc3ccccc3OC)C(=O)N(Cc3ccccc3)C1=C[C@H](C(C)(C)C)O[C@@H]2C | -12 | · | · | · | · | -1 | · | · | · | ·
Cc1ccc(C2NC(=O)c3[nH]nc(-c4ccccc4)c32)cc1 (configuration not stated) | -7 | · | · | · | · | -3 | · | · | · | ·
CC1(C)Cc2c(sc3c2c(=N)n(Cc2ccco2)c(=O)n3CC(=O)Nc2ccccc2)CO1 | 8 | -2 | 6 | -3 | -3 | 4 | · | · | · | ·
COc1ncc(-c2ccc(N3C(c4ccsc4)=Cc4ccc(F)cc4C3CC(=O)c3ccco3)cc2)cn1 (configuration not stated) | -12 | · | · | · | · | -3 | · | · | · | ·
CCN(CC)CCCNC(=O)c1cc2nc3c(c(C(F)(F)F)n2n1)CCc1ccccc1-3 | 2 | -9 | -33 | 13* | -3 | -2 | -3 | 1 | -4 | 15*
CCOC1=C2CN(S(=O)(=O)c3ccccc3)[C@H](c3ccccc3)C[C@H]2n2c(=O)n(-c3ccccc3)c(=O)n2C1 | -14 | · | · | · | · | -2 | · | · | · | ·
COc1ccc(C(=O)Nc2ccc(N3CCN(C)CC3)cc2)cc1[N+](=O)[O-] | -11 | -6 | 43 | 34* | -4 | -3 | -3 | -1 | -7 | 60*
CCOC(=O)N1CCC(Nc2ccc3nnc(-c4ccccc4)n3n2)CC1 | -5 | -17 | -4 | 15* | -4 | 9 | -3 | 0 | -3 | 24*
CCc1cc(=O)oc2c(C)c(OCC(=O)NCCCn3ccnc3)ccc12 | -7 | 6 | 18 | 23* | 0 | 10 | -3 | -1 | -7 | 34*
SMILES | ARFGAP1 inh | Calb FLC | PHOSPHO1 block | VIM-2 inhibitor | IMP-1 inh-1 | ASAP1 GAP inh | IMP-1 inh-2 | VIM-2 FRET ctr | TEM-1 counter | VIM-2 confirm 2
CC1(C)CC(NC(=O)COc2ccc3c4c(c(=O)oc3c2)CCCC4)CC(C)(C)N1 | 1 | 2 | 20 | 20* | 2 | 4 | -3 | -2 | -6 | 26*
CN1CCN(c2ccc(NC(=O)N3CCc4ccccc43)cc2)CC1 | 6 | 23 | · | 28* | -3 | -1 | -4 | -1 | -5 | 40*
O=C(c1cc(=O)[nH]c2ccccc12)N1CCN(Cc2ccc3c(c2)OCO3)CC1 | 6 | · | · | · | · | -9 | · | · | · | ·
O=C1c2ccccc2-c2nc3ccccc3cc21 | 1 | 5 | 33 | 12* | -4 | 0 | -4 | 0 | -11 | 17*
CCN(CC)CCNc1ncnc2c1sc1nc(N3CCOCC3)c3c(c12)CCCC3 | 3 | -1 | 24 | 15* | -3 | 14 | -4 | 0 | -7 | 33*
Cc1ccc(-n2c(-c3nn(C)c(C)c3Cl)n[nH]c2=S)cc1 | 8 | -3 | 95* | 19* | -4 | 8 | -4 | 54* | -8 | 36*
CCOC(=O)CSC1=C(C#N)C(=O)NC2(CCCCC2)S1 | -2 | -6 | 98* | 0 | -5 | 7 | · | · | · | ·
Cn1c(=O)c2c(nc(Oc3ccc4ccccc4c3)n2C)n(C)c1=O | 7 | -10 | 21 | -2 | -3 | -1 | · | · | · | ·
